Compounds with a hit are over-represented: about 2% of the library has one in this group of screens.
IMP-1 inhibitor: inhibitors of Pseudomonas aeruginosa IMP-1 metallo-beta-lactamase. purified IMP-1, nitrocefin hydrolysis, epi-absorbance fluorescence. inhibition, % at 5.6 µM. actives 0.45% (n = 290,000). AID 1556;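 active = inhibition above the mean plus 3 SD of all compounds in the same screening run, cut at about 4.5% in these data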
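assay system = purified recombinant IMP-1 metallo-beta-lactamase enzyme | schedule = 15 min preincubation plus 25 min reaction at 25 °C | signal = Epi-absorbance fluorescence, 480 nm excitation, 530 nm emission | read-out basis = percent inhibition from optical density relative to buffer-blank wells | controls = IMP-1 with DMSO as 0%, enzyme-free DMSO as 100%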
PLCg1 inh: PLC-gamma1 (human) inhibition, primary screen | actives 0.84% (n = 370,000) | purified PLC-gamma1, fluorogenic substrate, fluorescence | inhibition, % at 12.2 µM; in the data active = inhibition above about 9.5%
PvdQ acylase: P. aeruginosa PvdQ acylase inhibition. inhibition, % at 10 µM. purified PvdQ acylase, fluorescence plate reader. actives 0.063% (n = 340,000); in the data active = inhibition above about 30%, passing the limit was not always enough
PLCb3 inh: blocks human PLC-beta3 enzyme activity. Q01970. Purified PLC-beta3, fluorogenic substrate, fluorescence. inhibition, % at 12.2 µM. actives 0.18% (n = 370,000)
Target sequence (Q01970 whole entry, looked up): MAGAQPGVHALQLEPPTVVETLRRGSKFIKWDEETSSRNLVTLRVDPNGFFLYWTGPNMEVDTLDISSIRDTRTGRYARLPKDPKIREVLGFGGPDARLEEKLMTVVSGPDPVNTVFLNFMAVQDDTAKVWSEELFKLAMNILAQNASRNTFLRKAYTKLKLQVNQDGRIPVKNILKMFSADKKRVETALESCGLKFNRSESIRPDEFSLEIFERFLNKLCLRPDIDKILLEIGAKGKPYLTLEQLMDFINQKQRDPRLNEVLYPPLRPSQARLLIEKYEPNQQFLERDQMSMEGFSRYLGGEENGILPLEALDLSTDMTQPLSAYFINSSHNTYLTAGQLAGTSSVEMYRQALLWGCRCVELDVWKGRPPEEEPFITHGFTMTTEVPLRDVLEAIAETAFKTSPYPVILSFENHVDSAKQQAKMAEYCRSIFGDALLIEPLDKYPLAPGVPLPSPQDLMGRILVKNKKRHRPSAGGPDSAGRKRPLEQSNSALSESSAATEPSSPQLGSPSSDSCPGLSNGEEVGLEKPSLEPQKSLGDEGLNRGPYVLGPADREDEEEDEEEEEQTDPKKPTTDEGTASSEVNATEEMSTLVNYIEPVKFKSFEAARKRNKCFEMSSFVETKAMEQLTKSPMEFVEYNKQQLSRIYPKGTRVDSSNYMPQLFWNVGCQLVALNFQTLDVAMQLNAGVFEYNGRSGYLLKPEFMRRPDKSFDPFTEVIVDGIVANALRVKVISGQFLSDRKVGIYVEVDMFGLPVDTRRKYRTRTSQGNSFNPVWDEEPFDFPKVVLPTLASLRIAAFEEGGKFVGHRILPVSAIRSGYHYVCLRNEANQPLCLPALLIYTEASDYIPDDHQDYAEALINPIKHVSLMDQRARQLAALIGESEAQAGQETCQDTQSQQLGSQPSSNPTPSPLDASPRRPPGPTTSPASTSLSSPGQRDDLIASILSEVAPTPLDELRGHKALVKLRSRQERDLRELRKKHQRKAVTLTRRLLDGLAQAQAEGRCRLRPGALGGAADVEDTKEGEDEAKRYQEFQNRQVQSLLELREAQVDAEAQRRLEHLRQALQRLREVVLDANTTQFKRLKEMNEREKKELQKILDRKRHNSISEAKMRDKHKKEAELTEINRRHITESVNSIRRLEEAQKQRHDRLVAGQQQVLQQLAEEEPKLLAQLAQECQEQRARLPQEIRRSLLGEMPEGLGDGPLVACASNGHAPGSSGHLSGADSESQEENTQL
VIM-2 inh: inhibitors of Pseudomonas aeruginosa VIM-2 metallo-beta-lactamase. inhibition, % at 5.6 µM. purified VIM-2, nitrocefin hydrolysis, epi-absorbance fluorescence. actives 0.89% (n = 290,000);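 active = inhibition above the mean of all tested compounds plus 3 SD, cutoff set per screening run, cut at about 7.5% in these data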;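 note: red hydrolysis product quenches plate fluorescence so inhibitors raise well fluorescence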
PLCg1 ctr: PLC-gamma1 inhibition, counter-screen for PLC-beta3 hits. AID 743258. shares compounds with PLCg1 inh. inhibition, % at 12.3 µM. actives 3.1% (n = 3,300). purified PLC-gamma1, fluorogenic substrate, fluorescence; in the data active = inhibition above about 9.5%
PLCbeta3 conf: confirmation of human PLC-beta3 inhibitors; shares compounds with PLCg1 inh; purified PLC-beta3, fluorogenic substrate fluorescence; inhibition, % at 12.3 µM; actives 1% (n = 3,300); AID 743261
Each line names hits and unclear results; the compound was inactive in the other large screens (follow-up assays come after a bar, where shown). Cut-off read from the data, not from the text of the source, unless noted: active = inhibition above about 11%; inactive = the rest.

CCCC(O)(c1ccc(Cl)cc1)C(CN1CCOCC1)c1ccccc1 (stereo unspecified)	PLCg1 inh 11 | PLCg1 ctr inactive | PLCbeta3 conf inactive
CCN(CC)C(=O)CC[C@H]1CC[C@]2(CCCN(CC3CC3)C2)O1	none (no result: IMP-1 inhibitor, PvdQ acylase, VIM-2 inh)
Clc1ccc(-c2csc(NCC3CCCO3)n2)cc1 (stereo unspecified)	none (no result: IMP-1 inhibitor, PvdQ acylase, VIM-2 inh)
COc1cc(C(N)=O)ccc1OCc1ccccc1	PLCb3 inh 11 | PLCg1 ctr inactive | PLCbeta3 conf inactive
CC(C)CN1C(=O)C(=O)N(CC(=O)Nc2cc(Cl)ccc2Oc2ccccc2)C1=O	PLCg1 inh 20 | PLCg1 ctr inactive | PLCbeta3 conf inactive
CC(N)(C(=O)O)c1cccc(OCc2cccc(Cl)c2)c1 (stereo unspecified)	PLCg1 inh 11 | PLCg1 ctr inactive | PLCbeta3 conf inactive
Cc1ccc(S(=O)(=O)N2CCN(C(=O)COC(=O)COc3ccc(Cl)c(C)c3)CC2)c(C)c1	none (no result: IMP-1 inhibitor, VIM-2 inh)
O=C(NCCc1ccccc1)C1CCN(S(=O)(=O)c2cccc3nonc23)CC1	PLCg1 inh 11 | PLCg1 ctr inactive | PLCbeta3 conf inactive
COc1ccc(CCNC(=O)CN2C(=O)COc3ccc(S(=O)(=O)N4CCOCC4)cc32)cc1OC	PLCg1 inh 11 | PLCg1 ctr inactive | PLCbeta3 conf inactive
CC(=O)N(C(C)=O)N1C(=O)C2C3c4ccccc4C(c4ccccc43)C2C1=O (stereo unspecified)	PLCg1 inh 13, PLCb3 inh 12 | PLCg1 ctr inactive | PLCbeta3 conf inactive
CS(=O)(=O)N(CC(=O)NCCSCc1ccccc1Cl)c1ccc(F)cc1	PLCg1 inh 13 | PLCg1 ctr inactive | PLCbeta3 conf inactive
CC1(C)O[C@@H]2[C@H](O1)[C@@H](CO)O[C@H]2n1cc(Br)c(=O)[nH]c1=O	PLCg1 inh 14 (no result: IMP-1 inhibitor, VIM-2 inh) | PLCg1 ctr inactive | PLCbeta3 conf inactive
CCOc1cc(CN2CCN(c3cccc(C(F)(F)F)c3)CC2)ccc1O	PLCg1 inh 9.7 | PLCg1 ctr inactive | PLCbeta3 conf inactive
O=C(NC1CCCC1)[C@@H]1CSC2c3ccccc3C(=O)N21 (stereo partly specified)	none
O=C(CCNc1n[nH]c(=O)[nH]c1=O)N1CCOCC1	PLCg1 inh 14 | PLCg1 ctr inactive | PLCbeta3 conf inactive
CN(C(=O)CNC(=O)c1ccccc1OCC(=O)Nc1ccc(I)cc1)c1ccccc1	none (no result: IMP-1 inhibitor, PvdQ acylase, VIM-2 inh)
CCC(C)c1ccc(NC(=O)COC(=O)c2nc3nccc(C)n3n2)cc1 (stereo unspecified)	none
Cc1ccccc1NC1=C/C(=N\S(=O)(=O)c2cccs2)c2ccccc2C1=O	none
COc1ccc(CNS(=O)(=O)/C=C/c2ccccc2CNC(=O)OC(C)(C)C)cc1	none (no result: IMP-1 inhibitor, PvdQ acylase, VIM-2 inh)
CCC1=NN2C(=N)/C(=C\c3ccc(OCCOc4ccccc4OC)cc3)C(=O)N=C2S1	none
C#CCOCCOCCOCCNc1nc(N2CCN(C(=O)[C@H](CCCN=C(N)N)n3cc(C(N)[C@@H](C)CC)nn3)CC2)nc(N2CCN(C(=O)[C@H](CC(N)=O)n3cc([C@@H](N)CC(N)=O)nn3)CC2)n1 (stereo partly specified)	none (no result: IMP-1 inhibitor, VIM-2 inh)
O=C(O)c1[nH]c2ccccc2c1-c1ccccc1	none
NS(=O)(=O)c1cccc(NC(=O)COC(=O)C2CCN(S(=O)(=O)c3cccs3)CC2)c1	PLCg1 inh 9.7 | PLCg1 ctr inactive | PLCbeta3 conf inactive
c1coc(-c2nnc3n2N=C(c2ccc4ccccc4c2)CS3)c1	none (no result: IMP-1 inhibitor, PvdQ acylase, VIM-2 inh)
Cc1cc(Cl)c(S(=O)(=O)N2CCCC2)cc1OCC(=O)NC1CCCCC1	PLCb3 inh 12 | PLCg1 ctr inactive | PLCbeta3 conf inactive
CCCCCn1c(SCC2CCCO2)nc2cc(C(=O)N3CCC(C(N)=O)CC3)ccc2c1=O (stereo unspecified)	PLCg1 inh 9.6 | PLCg1 ctr inactive | PLCbeta3 conf inactive
C/C=C/C=C\C(=O)Nc1cccc(C2=NOC3(C2)C[C@@H](C(N)=O)N(C(=O)c2cc([N+](=O)[O-])cc([N+](=O)[O-])c2)C3)c1 (stereo partly specified)	none (no result: IMP-1 inhibitor, VIM-2 inh)
O=C(Cn1ccc([N+](=O)[O-])n1)Nc1nccs1	PLCg1 inh 9.6 | PLCg1 ctr inactive | PLCbeta3 conf inactive
Cc1ccc(S(=O)(=O)N(CC(=O)N/N=C/c2cccc(C)c2)c2cccc3cccnc23)cc1	PLCg1 inh 11 | PLCg1 ctr inactive | PLCbeta3 conf inactive
COC(=O)[C@H](CC(C)C)N(CCc1cn(Cc2ccc(C)cc2)nn1)S(=O)(=O)c1ccc(F)cc1Br	none (no result: IMP-1 inhibitor, PvdQ acylase, VIM-2 inh)
COc1ccc(OCC(C)CN2CCC(C(O)(c3ccccc3)c3ccccc3)CC2)cc1 (stereo unspecified)	none (no result: IMP-1 inhibitor, PvdQ acylase, VIM-2 inh)
C=CCN(CC#Cc1ccccc1)Cc1ccc2c(c1)OCO2	none (no result: IMP-1 inhibitor, PvdQ acylase, VIM-2 inh)
O=C(CSc1nnc(-c2cccnc2)n1Cc1ccco1)Nc1ccc(Cl)c(Cl)c1	none (no result: IMP-1 inhibitor, PvdQ acylase, VIM-2 inh)
OCC[C@@H]1C[C@@H](O)[C@H](O)[C@]2(CCCO2)O1	PLCg1 inh 12 (no result: IMP-1 inhibitor, VIM-2 inh) | PLCg1 ctr inactive | PLCbeta3 conf inactive
CNC(=O)C1CC(=O)N/C(=N/N=C(\C)c2cccs2)S1 (stereo unspecified)	PLCb3 inh 11 | PLCg1 ctr inactive | PLCbeta3 conf inactive
C[C@@H]1COc2cc(Br)ccc2S(=O)(=O)N1Cc1cn(Cc2ccc(Cl)cc2)nn1	none (no result: IMP-1 inhibitor, PvdQ acylase, VIM-2 inh)
C/C(CC(=O)Nc1ccc([N+](=O)[O-])cc1)=N\NC(=O)c1ccccc1[N+](=O)[O-]	PLCg1 inh 11 | PLCg1 ctr inactive | PLCbeta3 conf inactive
COc1ccc(CCNC(=O)Nc2ccc3c(c2)[C@]2(CC(=O)N(CC(C)C)C2c2ccccc2)C(=O)N3C)cc1OC (stereo partly specified)	none (no result: IMP-1 inhibitor, PvdQ acylase, VIM-2 inh)
CCCCCCSC1=C(C#N)C(=O)NC2(CCCCC2)S1	PLCg1 inh 14 | PLCg1 ctr inactive | PLCbeta3 conf inactive
Cc1nccn1CCCNC(=O)c1nc(Cn2cc([N+](=O)[O-])cn2)no1	PLCg1 inh 9.6 | PLCg1 ctr inactive | PLCbeta3 conf inactive
O=S(=O)(c1ccccc1)N1CCN(CCc2ccccc2)CC1	none
O=C1OC(c2ccccc2)=N/C1=C\C=C\c1ccco1	none
COc1cc(OC)cc(C(=O)NC2CCN(Cc3nnnn3Cc3cccs3)CC2)c1	PLCg1 inh 12 | PLCg1 ctr inactive | PLCbeta3 conf inactive
COc1ccc(NC(=O)CSc2nnc(-c3ccccc3)n2Cc2ccco2)c(OC)c1	PLCb3 inh 11.1 | PLCg1 ctr inactive | PLCbeta3 conf inactive
Cc1ccc(C(=O)CCC(=O)Nc2ccc(Cl)c(S(=O)(=O)Nc3cccc(Cl)c3)c2)cc1	PLCg1 inh 11 | PLCg1 ctr inactive | PLCbeta3 conf inactive
CCOc1ccc(CCNC(=O)C2CCCN(S(C)(=O)=O)C2)cc1OCC (stereo unspecified)	PLCb3 inh 13 | PLCg1 ctr inactive | PLCbeta3 conf inactive
Cc1ccc(CNC(=O)Cn2cccc2C(=O)c2ccccc2)cc1	PLCg1 inh 11.9 | PLCg1 ctr inactive | PLCbeta3 conf inactive
NC(=O)C1(N2CCCCC2)CCN(Cc2ccccc2Cl)CC1	PLCb3 inh 11 | PLCg1 ctr inactive | PLCbeta3 conf inactive
O=C(Nc1ccc2c(c1)OCO2)c1cnn2c1NC(c1ccco1)CC2C(F)(F)F (stereo unspecified)	PLCg1 inh 10 | PLCg1 ctr inactive | PLCbeta3 conf inactive
COc1cccc(Nc2nc(-c3cccnc3)cs2)c1	none

Screening data (PubChem BioAssay)
